Laboratory results reported in ChEMBL document CHEMBL1132626 (J Med Chem, 1999).

Legend:
Rattus norvegicus [1] = assay: In vivo efficacy was evaluated using a carrageenan-induced rat paw edema model as ED50.; type: functional
Outline: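 Male Sprague–Dawley rats (150–200 g) were fasted overnight and dosed po in vehicle (1% methocel or 5% Tween 80). After 1 h, baseline paw volume was measured by plethysmometry and 1% carrageenan in saline was injected subplantarly (500 µg/paw). Paw swelling was measured 3 h later and % inhibition calculated versus vehicle. ED50 used ≥4 dose points with 5 rats/group.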

[2] = target: T1, Prostaglandin G/H synthase 2 (Homo sapiens, UniProt P35354); type: tissue-based, Blood
T1 sequence (P35354 whole entry): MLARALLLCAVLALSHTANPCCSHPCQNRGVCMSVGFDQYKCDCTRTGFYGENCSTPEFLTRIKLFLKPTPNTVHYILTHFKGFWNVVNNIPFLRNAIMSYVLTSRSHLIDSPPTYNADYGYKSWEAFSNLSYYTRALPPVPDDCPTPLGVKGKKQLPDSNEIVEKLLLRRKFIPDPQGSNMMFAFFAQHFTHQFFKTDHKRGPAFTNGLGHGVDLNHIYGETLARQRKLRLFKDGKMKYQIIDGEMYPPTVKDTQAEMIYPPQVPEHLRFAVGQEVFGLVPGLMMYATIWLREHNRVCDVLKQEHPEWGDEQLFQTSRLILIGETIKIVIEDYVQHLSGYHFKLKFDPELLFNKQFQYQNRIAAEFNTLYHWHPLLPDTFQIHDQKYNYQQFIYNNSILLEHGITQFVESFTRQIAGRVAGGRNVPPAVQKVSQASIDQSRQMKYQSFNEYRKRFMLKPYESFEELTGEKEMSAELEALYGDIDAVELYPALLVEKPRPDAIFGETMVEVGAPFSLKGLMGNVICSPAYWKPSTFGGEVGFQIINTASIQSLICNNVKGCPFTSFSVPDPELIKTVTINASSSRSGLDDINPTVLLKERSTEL

[3] = target: T2, Prostaglandin G/H synthase 1 (Homo sapiens, UniProt P23219)
T2 sequence (P23219 whole entry): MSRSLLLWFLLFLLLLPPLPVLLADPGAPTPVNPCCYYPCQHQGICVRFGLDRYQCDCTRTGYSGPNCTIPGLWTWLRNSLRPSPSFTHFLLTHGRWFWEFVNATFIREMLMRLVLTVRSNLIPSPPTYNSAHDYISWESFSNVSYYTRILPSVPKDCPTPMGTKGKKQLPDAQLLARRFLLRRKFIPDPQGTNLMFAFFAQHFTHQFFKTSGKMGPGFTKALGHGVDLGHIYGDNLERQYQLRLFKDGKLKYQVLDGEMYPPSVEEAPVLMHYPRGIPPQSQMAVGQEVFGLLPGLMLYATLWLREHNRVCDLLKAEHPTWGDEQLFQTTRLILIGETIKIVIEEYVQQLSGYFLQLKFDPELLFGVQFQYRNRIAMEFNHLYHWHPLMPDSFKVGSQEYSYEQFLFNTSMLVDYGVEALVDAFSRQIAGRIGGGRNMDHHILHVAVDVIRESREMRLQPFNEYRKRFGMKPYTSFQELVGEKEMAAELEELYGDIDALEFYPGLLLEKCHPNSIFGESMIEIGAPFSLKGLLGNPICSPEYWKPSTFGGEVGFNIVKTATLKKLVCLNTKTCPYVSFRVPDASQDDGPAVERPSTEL

[4] = target: T1, Prostaglandin G/H synthase 2; type: cell-based, CHO
[5] = target: T2, Prostaglandin G/H synthase 1; type: tissue-based, Blood
Rattus norvegicus [6] = assay: In vivo efficacy was evaluated using a LPS-induced rat pyresis model as ED50.
Rattus norvegicus [7] = assay: In vivo efficacy was evaluated in adjuvant arthritis(21 day); type: functional; conditions: 504 h, read-out: ID50 (the source's name)
Outline: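 Arthritis was induced in female Lewis rats (7 weeks, 144–172 g) by intradermal left hind footpad injection of 0.5 mg Mycobacterium butyricum in light mineral oil; 10 rats/group. Secondary-paw volume, body weight and radiographs were recorded on days 0, 14 and 21. Analysis used two-factor repeated-measures ANOVA with Dunnett's test.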

Rattus norvegicus [8] = assay: In vivo efficacy was evaluated using a carrageenan-induced rat hyperalgesia model as ED50.; type: functional
Outline: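 Male Sprague–Dawley rats (90–110 g) received intraplantar carrageenan (4.5 mg/paw). Compound was given orally 2 h after carrageenan. One hour later, the vocalization response to compression of the injected paw was measured with an algesiometer. ID50 was derived from at least four dose points.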

Rattus norvegicus [9] = assay: Compound was tested for 10 days at 100 mg/kg/day in rats activity measured as Cr leakage; Clean; type: functional, organism-based

SMILES	ED50 (Rattus norvegicus [1])	IC50 [2]	IC50 [3]	IC50 [4]	IC50 [5]	ED50 (Rattus norvegicus [6])	ED50 (Rattus norvegicus [7])	ED50 (Rattus norvegicus [8])	Cr leakage (Rattus norvegicus [9])
CS(=O)(=O)c1ccc(C2=C(c3ccc(F)cc3)C(=O)CC2)cc1	3 mg/kg	80 nM	500 nM	19 nM	3700 nM	–	–	–	–
CS(=O)(=O)c1ccc(C2=C(c3cc(Cl)c(Cl)c(Cl)c3)C(=O)CC2)cc1	–	930 nM	2500 nM	6 nM	–	–	–	–	–
CS(=O)(=O)c1ccc(C2=C(/C=C/c3ccc(F)cc3)C(=O)CC2)cc1	> 10 mg/kg	500 nM	–	175 nM	27000 nM	–	–	–	–
CS(=O)(=O)c1ccc(C2=C(c3cncc(Cl)c3)C(=O)CC2)cc1	1.3 mg/kg	–	> 100000 nM	–	> 100000 nM	–	–	–	–
CS(=O)(=O)c1ccc(C2=C(c3ccc(Cl)c(F)c3)C(=O)CC2)cc1	–	150 nM	700 nM	15 nM	100 nM	–	–	–	–
CS(=O)(=O)c1ccc(C2=C(c3cc(Cl)cc(Cl)c3)C(=O)CC2)cc1	> 10 mg/kg	280 nM	9200 nM	14 nM	> 100000 nM	–	–	–	–
CS(=O)(=O)c1ccc(C2=C(c3cc(Br)ccn3)C(=O)CC2)cc1	–	470 nM	18000 nM	630 nM	–	–	–	–	–
CS(=O)(=O)c1ccc(C2=C(C#Cc3ccccc3)C(=O)CC2)cc1	–	640 nM	–	6 nM	–	–	–	–	–
CS(=O)(=O)c1ccc(C2=C(c3cccc(F)c3)C(=O)CC2)cc1	6.4 mg/kg	340 nM	6600 nM	14 nM	–	–	–	–	–
COc1ccncc1C1=C(c2ccc(S(C)(=O)=O)cc2)CCC1=O	–	90 nM	60 nM	150 nM	–	–	–	–	–
CS(=O)(=O)c1ccc(C2=C(c3ccccn3)C(=O)CC2)cc1	–	9800 nM	> 10000 nM	1530 nM	–	–	–	–	–
CS(=O)(=O)c1ccc(C2=C(c3ccccc3)C(=O)CC2)cc1	10 mg/kg	–	3100 nM	11 nM	4100 nM	–	–	–	–
CS(=O)(=O)c1ccc(C2=C(c3ccc(F)c(Cl)c3)C(=O)CC2)cc1	–	90 nM	300 nM	9 nM	–	–	–	–	–
CS(=O)(=O)c1ccc(C2=C(c3cncc(Br)c3)C(=O)CC2)cc1	–	1700 nM	> 100000 nM	300 nM	–	–	–	–	–
CS(=O)(=O)c1ccc(C2=C(c3cccnc3)C(=O)CC2)cc1	1.7 mg/kg	640 nM	34000 nM	170 nM	73000 nM	0.7 mg/kg	0.6 mg/kg	0.7 mg/kg	Clean
CS(=O)(=O)c1ccc(C2=C(Oc3cc(F)cc(F)c3)C(=O)CC2)cc1	6.6 mg/kg	1100 nM	2700 nM	17 nM	94000 nM	–	–	–	–
CS(=O)(=O)c1ccc(C2=C(c3cc4ccccc4s3)C(=O)CC2)cc1	–	80 nM	100 nM	14 nM	–	–	–	–	–
CS(=O)(=O)c1ccc(C2=C(c3ccc(F)c(F)c3)C(=O)CC2)cc1	–	210 nM	1700 nM	14 nM	3200 nM	–	–	–	–
CS(=O)(=O)c1ccc(C2=C(c3ccccc3)C(=O)OC2)cc1 [ROFECOXIB]	1.7 mg/kg	–	–	–	–	–	–	–	–
Cc1ccc(-c2cc(C(F)(F)F)nn2-c2ccc(S(N)(=O)=O)cc2)cc1 [CELECOXIB]	3.2 mg/kg	–	–	–	–	–	–	–	–
CC(C)(C)C#CC1=C(c2ccc(S(C)(=O)=O)cc2)CCC1=O	–	5200 nM	> 100000 nM	150 nM	–	–	–	–	–
Cc1ccncc1C1=C(c2ccc(S(C)(=O)=O)cc2)CCC1=O	–	450 nM	5500 nM	440 nM	4100 nM	–	–	–	–
CS(=O)(=O)c1ccc(C2=C(c3cc(Cl)ccn3)C(=O)CC2)cc1	2.5 mg/kg	520 nM	27000 nM	190 nM	34000 nM	–	–	–	–
CS(=O)(=O)c1ccc(C2=C(c3cc(F)cc(F)c3)C(=O)CC2)cc1	2.6 mg/kg	620 nM	–	15 nM	61000 nM	0.8 mg/kg	4 mg/kg	3 mg/kg	Clean
